Bioassay records: PubChem, several laboratories
Hits are enriched below; roughly 2.9% of the tested compounds scored in any of these assays.
Apaf1 inhib – inhibitors of human Apaf-1 apoptosome; O14727; 330,000 tested, 0.71% active; reconstituted apoptosome caspase-3 activity, DEVD-Rh110 fluorescence; inhibition, % at 20 µM; active means inhibition of at least 40% at 20 µM;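 further: plate controls were DMSO wells for no effect and DEVD-CHO caspase inhibitor wells for full effect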
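Assay system – apoptosome proteins · Medium – Hepes buffer, pH 7.5 · Also added – cytochrome c with DEVD-Rh110 · Timing – 30 min compound preincubation, 50 min activation, room temperature · Detection – Rh110 fluorescence, excitation 480 nm, emission 540 nm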
PfM18AAP inh – PfM18AAP enzyme inhibition; recombinant PfM18AAP, H-Glu-NHMec fluorogenic cleavage; inhibition, % at 7.35 µM; 290,000 tested, 1.2% active; AID 1822;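 active means inhibition above the campaign mean inhibition over all tested compounds plus 3 SD, cut at about 28% in these data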;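 further: 0% = plate median of test compound wells and 100% = 2 mM ZnCl2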
EBNA-1 inh – blocks EBNA-1 binding to DNA; AID 1950; 300,000 tested, 0.34% active; EBNA-1 DNA binding, fluorescence polarization; inhibition, % at 14.8 µM; in the data active means inhibition above about 28%
PfGluPho inh – PfG6PD (Plasmodium falciparum) enzyme inhibition. PfGluPho enzyme, NADPH resazurin-diaphorase fluorescence. inhibition, % at 20 µM. 350,000 tested, 0.78% active. AID 504690;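 active means inhibition reaching at least a set limit at 20 µM in the primary screen, cut at about 59% in these data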;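 further: 0% = DMSO wells with substrate and 100% = DMSO wells lacking glucose-6-phosphate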
ZTA counter – counter-screen for EBNA-1 inhibitors: inhibitors of Epstein-Barr virus ZTA. P03206. ZTA-DNA binding, fluorescence polarization. inhibition, % at 11 µM. 320,000 tested, 0.15% active. AID 2234; in the data active means inhibition above about 33%
UBC13 polyUb – inhibitors of human UBC13 polyubiquitin chain formation | P61088 | TR-FRET | inhibition, % at 20 µM | 330,000 tested, 0.47% active | AID 485273; in the data active means inhibition above about 45%, passing the limit was not always enough; inconclusive means no clear call, values can overlap the other calls
Zta DNA confirm – confirmation of Epstein-Barr virus ZTA DNA binding inhibitors | shares compounds with ZTA counter | Zta-ZRE DNA binding, fluorescence polarization | inhibition, % at 11.1 µM | 320 tested, 30% active;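 active means mean inhibition across triplicate runs above the hit threshold derived for the original primary screen, cut at about 33% in these data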;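 further: 0% = Zta with DMSO and 100% = wells lacking Zta protein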
EBNA-1 counter – blocks EBNA-1 DNA binding in ZTA counter-screen. 320 tested, under 10 active. AID 2362. inhibition, % at 14.8 µM. fluorescence polarization. shares compounds with ZTA counter; call rule not given here
Numbers without * were called inactive; u = inconclusive; x = no result shown.

SMILES | Apaf1 inhib | PfM18AAP inh | EBNA-1 inh | PfGluPho inh | ZTA counter | UBC13 polyUb | Zta DNA confirm | EBNA-1 counter
COc1ccc(C2=[N+](C)CCn3cccc32)c(OC)c1 | 0 | -4 | 12 | 12 | 33* | -6 | 1 | 1
COC(=O)c1ccc(NC(=O)c2ccc(NC(=O)c3ccco3)cc2)cc1 | 44* | -5 | 7 | 12 | 39* | -2 | 49* | 23
COCC1CCCCN1C(=O)c1ccc2nc(Cc3ccc(OC)c(OC)c3)oc2c1 (stereo unspecified) | 8 | 1 | 10 | 3 | 35* | -2 | -6 | -3
O=c1c(-c2c(O)cc(O)c3c2O[C@H](c2ccc(O)cc2)CC3)c(-c2ccc(O)cc2)oc2cc(O)cc(O)c12 | 7 | x | x | 0 | x | 29 | x | x
Cc1nc2c(-c3ccc(F)cc3)cnn2c(N)c1-c1ccc(F)cc1 | 8 | 3 | -1 | 12 | 38* | 13 | -2 | -12
COc1ccc(S(=O)(=O)N2CCOC2CNC(=O)C(=O)NCc2ccc3c(c2)OCO3)cc1C (stereo unspecified) | x | x | x | 1 | x | x | x | x
COc1ccc(C(=O)N(C)CCCC2CCCC2)cc1OC1CCN(C(C)C)CC1 | 14 | 1 | 8 | -1 | 34* | 8 | -3 | -10
CC1CCCC(NC(=O)COC(=O)c2cccc(S(=O)(=O)N3CCCCC3)c2)C1C (stereo unspecified) | -6 | x | x | -2 | 41* | -5 | 0 | 8
O=C(N/N=C\c1ccc([N+](=O)[O-])o1)c1cncc(Br)c1 | 8 | 14 | 7 | 23 | 17 | -11 | x | x
CCOC(=O)C1CCCN(C(=O)Cn2cnc3c2c(=O)n(C)c(=O)n3C)C1 (stereo unspecified) | 11 | -6 | 3 | -7 | -15 | -10 | x | x
CC(C(=O)OCC(=O)c1ccc(Br)cc1)N1C(=O)C2C3C=CC(C3)C2C1=O (stereo unspecified) | 6 | 4 | -2 | -1 | 36* | 1 | -8 | -6
CCOc1cc(/C=C2/C(=O)ON=C2C)ccc1OCc1ccc(F)cc1 | 10 | 8 | -4 | 8 | 35* | -13 | 4 | 0
Cc1cccc(NC(=O)CCNC(=O)c2ccco2)c1 | -5 | -2 | 3 | -8 | 44* | -1 | 4 | -9
COc1ccccc1/C=C1\SC(=S)N(Nc2nc(C)cc(C)n2)C1=O | 9 | 19 | 0 | -4 | -13 | -10 | x | x
O=c1[nH]c(Nc2ccccc2)cc2cc(Br)ccc12 | 98* | x | -6 | 5 | 41* | -68 | 2 | -5
O=C(CN1C(=O)/C(=C\c2ccccc2Br)Oc2ccccc21)NCCCN1CCOCC1 | 15 | 0 | 15 | -3 | 14 | 43 | x | x
COc1ccc(Cl)cc1NC(=O)NC(C)C | -11 | -2 | 4 | 24 | -5 | 6 | x | x
CCOc1cccc(/C=C2\NC(=S)N(c3ccccc3)C2=O)c1O | 16 | 6 | -10 | 12 | 4 | -41 | x | x
COc1cccc2c1C(=O)c1c(O)c3c(c(O)c1C2=O)C[C@](O)(C(C)=O)C[C@H]3O[C@@H]1C[C@@H](N)[C@@H](O)[C@@H](C)O1 | 21 | x | -4 | -17 | 44* | -336 | 75* | -5
CCN1CCN(CCNC(=O)c2ccc(/C=C3/Sc4ccccc4N(Cc4ccccc4C)C3=O)cc2)CC1 | x | 1 | x | -19 | x | x | x | x
Cc1ccc(C(=O)Nc2ccc(C(=O)N/N=C/c3ccncc3)cc2)cc1 | 7 | 5 | -2 | x | 47* | -6 | 45* | -8
COc1cccc(NC(=S)N2CCc3cc(OC)c(OC)cc3C2)c1 | -5 | 2 | -5 | 2 | 48* | 2 | -8 | -2
COc1cccc(=O)c2c(C)n(-c3ccc(C(=O)O)cc3)c(C)c12 | 7 | 13 | 16 | 7 | 46* | -2 | -8 | -4
O=c1[nH]c(/C=C\c2cccc(O)c2)nc(O)c1[N+](=O)[O-] | -6 | 6 | -3 | -15 | 5 | -9 | x | x
Cc1[nH]c(=S)sc1Cc1ccc(F)cc1 | -2 | 16 | 7 | 42 | 15 | 7 | x | x
SMILES | Apaf1 inhib | PfM18AAP inh | EBNA-1 inh | PfGluPho inh | ZTA counter | UBC13 polyUb | Zta DNA confirm | EBNA-1 counter
CCOC(=O)c1cc2c(C)n(-c3ccc(N(C)C)cc3)c(C)c2cc(C(=O)OCC)c1=O | 20 | 3 | -6 | 13 | 160* | 6 | 6 | -1
C[C@H]1CN([C@@H](C)CO)S(=O)(=O)c2ccc(-c3ccccc3)cc2O[C@H]1CN(C)C(=O)C1CCC1 | x | x | x | -9 | x | x | x | x
O=C(NCCCN1CCOCC1)c1ccc(/C=C2\Oc3ccccc3N(Cc3ccccc3F)C2=O)cc1 | 27 | 2 | -1 | -14 | 48* | 41 | 14 | -6
O=C(c1ccccc1Sc1cccc2ccccc12)N1CCOCC1 | -1 | 6 | 1 | 22 | -16 | 1 | x | x
C[C@H](CO)N1C[C@H](C)[C@@H](CN(C)C(=O)Nc2ccccc2)Oc2ccc(NC(=O)Cn3cnnn3)cc2C1=O | -15 | x | x | 16 | x | 1 | x | x
CCc1ccc(NC(=O)NNC(=O)c2cc3ccccc3cc2O)cc1 | 10 | 15 | -2 | -8 | -6 | 9 | x | x
COc1cc(NC(=O)c2csc(N)n2)cc(C(=O)Nc2cccc(C(F)(F)F)c2)c1 | 1 | x | 7 | 19 | 41* | 8 | 6 | -4
c1ccc(CN=C(NCc2ccccc2)NCc2ccccc2)cc1 | x | x | x | 1 | x | x | x | x
Cc1ccn(CC(C)C(=O)O)n1 (stereo unspecified) | -4 | -2 | -12 | 16 | 166* | 0 | 4 | 0
COc1cc(/C=N/NC(=O)c2nc(-c3ccccc3)n(-c3ccccc3)n2)ccc1O | 10 | 2 | 7 | 43 | -3 | 13 | x | x
Cc1cccc(CC(=O)NCC(=O)NCc2cc(=O)n(C)c(=O)n2C)c1 | -9 | -5 | 2 | 5 | 11 | 3 | x | x
O=[N+]([O-])c1ccc(C(=S)N2CCC(Cc3ccccc3)CC2)cc1 | 11 | -2 | 4 | 4 | -9 | 1 | x | x
CC1CCN(C(=O)CCNS(=O)(=O)c2ccc(Cl)cc2)CC1 | 5 | -3 | 11 | -6 | -3 | 10 | x | x
CCCN(CCC)C(=O)COc1cc(=O)n(CC)c2ccccc12 | -10 | 1 | 0 | 8 | 118* | 5 | -3 | -3
O=[N+]([O-])c1cccc(-c2cc(-c3cc(Br)ccc3O)[nH]n2)c1 | 24 | -5 | -5 | 12 | -7 | -3 | x | x
Cc1cc(C)n2nc(SC(C)C(=O)Nc3ccc(Cl)cn3)nc2n1 (stereo unspecified) | -12 | 3 | 3 | 17 | 3 | -3 | x | x
